According to ChEMBL document CHEMBL4406794, “N-(7-Cyano-6-(4-fluoro-3-(2-(3-(trifluoromethyl)phenyl)acetamido)phenoxy)benzo[d]thiazol-2-yl)cyclopropanecarboxamide (TAK-632) Analogues as Novel Necroptosis Inhibitors by Targeting Receptor-Interacting Protein Kinase 3 (RIPK3): Synthesis, Structure-Activity Relationships, and in Vivo Efficacy” (J Med Chem, 2019):

Experiments:
[1] = test system: Serine/threonine-protein kinase B-raf (Homo sapiens), P15056 [V600E]; experiment: Inhibition of human partial length BRAF V600E mutant (S429 to E741 residues) expressed in mammalian expression system assessed as enzyme remaining activity at 1000 nM by Kinomescan method relative to control
Chain of Serine/threonine-protein kinase B-raf (Homo sapiens), P15056 [V600E] (P15056 whole entry V600E, the tested form may be a part): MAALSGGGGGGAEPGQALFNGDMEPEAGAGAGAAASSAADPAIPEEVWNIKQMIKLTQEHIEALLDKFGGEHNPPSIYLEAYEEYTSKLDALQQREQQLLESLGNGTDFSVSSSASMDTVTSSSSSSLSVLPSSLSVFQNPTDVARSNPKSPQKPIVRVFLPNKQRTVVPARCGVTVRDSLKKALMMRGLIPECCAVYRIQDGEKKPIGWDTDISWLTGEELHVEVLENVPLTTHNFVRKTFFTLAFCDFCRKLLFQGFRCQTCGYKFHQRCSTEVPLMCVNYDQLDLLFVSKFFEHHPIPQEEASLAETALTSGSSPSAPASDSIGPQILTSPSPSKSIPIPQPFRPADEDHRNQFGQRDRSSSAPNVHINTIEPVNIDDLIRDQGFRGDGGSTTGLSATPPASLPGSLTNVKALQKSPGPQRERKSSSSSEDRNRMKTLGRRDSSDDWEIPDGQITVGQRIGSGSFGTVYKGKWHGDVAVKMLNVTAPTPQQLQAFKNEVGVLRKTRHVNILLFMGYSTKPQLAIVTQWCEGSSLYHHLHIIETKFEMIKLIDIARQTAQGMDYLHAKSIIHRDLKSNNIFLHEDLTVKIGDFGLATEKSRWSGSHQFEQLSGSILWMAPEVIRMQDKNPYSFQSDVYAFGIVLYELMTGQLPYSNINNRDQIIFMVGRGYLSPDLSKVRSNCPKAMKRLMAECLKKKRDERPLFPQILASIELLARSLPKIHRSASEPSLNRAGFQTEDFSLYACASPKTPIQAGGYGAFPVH

[2] = Tmax in Sprague-Dawley rat at 1 mg/kg, iv by LC-tandem mass spectrometry analysis; format: ADME, organism-based; settings: in vivo
Method in brief: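 Male Sprague-Dawley rats received compound iv (1 mg/kg) or intragastrically (5 mg/kg). The vehicle was 5% DMSO, 10% Tween 80 and 75% saline, at 0.2 or 1 mg/mL. Blood was sampled at several time points and centrifuged at 4 °C. Plasma was stored at -80 °C and analysed by LC/MS/MS. Parameters were derived by noncompartmental analysis of individual animal data.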

Structure (SMILES): O=C(Nc1cccc(Br)c1)Nc1cc(Oc2ccc3nc(NC(=O)C4CC4)sc3c2)ccc1F
- Activity [1]: 1.8%
- Tmax [2]: 4.98 min
